Assay [1] can be described thus: reduced viability of SK-BR-3 breast cancer cells – cell-based, 24 h, human, pilot screen (AID 572;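 active = viability at or below 10% of carrier control in both of two separate runs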;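 also: compound exposure lasted between 18 and 24 h rather than exactly 24 h; 100% = carrier-treated control wells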). Conditions: SK-BR-3 viability, CellTiter-Glo luminescence, at 10 µM, stronger effect = lower value. For orientation: Cellular ATP, detected with luciferase, serves as a proxy for viable cell number.
A short description of assay [2]: HUVEC growth inhibition – cell-based, human, primary screen (AID 575;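 active = viability at or below 30% in both replicate assays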;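 also: 100% = median of untreated cell wells with 0.1% DMSO on each plate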). Conditions: HUVEC proliferation, CellTiter-Glo luminescence, 72 h; at 10 µM; stronger effect = lower value. A digest of the protocol:
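Material: primary human umbilical vein endothelial cells / Schedule: 72 h exposure, 37 °C, 5% CO2, 30 min RT equilibration / Signal: ATP-based CellTiter-Glo luminescent read / Read-out basis: percent of median DMSO-control luminescence / Control set: 32 DMSO-only cell-control wells (high), 32 MePR drug-control wells (low) per plate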

The nature of assay [3]: H69AR cell proliferation blockers – human, duplicate replicates, primary screen (AID 580;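 active = viability at or under a set limit in both replicates, limit being median viability minus 3 SD, cut at about 48% in these data, passing the limit was not always enough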;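 also: 100% = mean luminescence of untreated wells and 0% = no signal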). The conditions noted are these: H69AR lung tumor cells viability, ATP luminescence, 72 h; at 10 µM; stronger effect = lower value.
Assay [4] in a line: MRP1 drug-resistance reversers in H69AR cells – cell-based, doxorubicin co-treatment, pilot screen (AID 601). Conditions: CellTiter-Glo, 72 h, at 10 µM; for differential viability (reversal): stronger effect = higher value.
Assay [5] in a line: yeast transport mutant growth inhibition pilot in 384-well plates, post-Golgi transport modulator project (AID 636; in the data active = inhibition above about 31%). Conditions: absorbance 615 nm, about 18 h, stronger effect = higher value.
The nature of assay [6]: growth suppression of yeast trafficking mutant, preliminary HTS, modulators of trafficking downstream of Golgi apparatus project, 1536-format plate, OD 615 nm (AID 637; in the data active = inhibition above about 30%). The conditions noted are these: yeast transport mutant growth, absorbance 615 nm, 18 h; stronger effect = higher value.
Where [7] appears, read: H69AR cells + 2 uM doxorubicin, measured here: viability with 2 uM doxorubicin, stronger effect = lower value.
Setting [8] is: H69AR cells, compound alone cytotoxicity.

As usually defined, the viability is a read-out of living cells in per cent, often relative to untreated cells. Usually inhibition stands for the change of the read-out against control, counted positive when it falls.

Structures are written as SMILES. Calls of active or inactive are those of the source.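 The calls were made as follows, unless noted: active = viability loss from added drug above about 55%, and viability with drug at most 40%, in both replicates (limit read from the data, passing the limit was not always enough); inconclusive = both conditions met in only one replicate; inactive = neither replicate meets both conditions.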

On to `COc1cc(NC2c3ccccc3C(=O)N2c2ccc(C)cn2)cc(OC)c1OC` (configuration not stated), for which the viability in assay [1] was 90.5% (inactive); in assay [2], 85.5% (inactive); in assay [3], 88.7% (inactive); in assay [4] (setting [7]) it was 85%; in assay [4] (setting [8]), 88.7%. The differential viability (reversal) in assay [4] (H69AR cells + 2 uM doxorubicin) was 3.73% (inactive). Further, the figures for the inhibition in assay [5] and in assay [6] were -1.41% (inactive) and 1.17% (inactive), respectively.

As for `C/C=C(\C)c1nnc(NC(=O)OCC)s1`, the viability in assay [1] was 94% (inactive); in assay [2], 117% (inactive); in assay [3], 96.4% (inactive); in assay [4] (setting [7]), 89.4%; in assay [4] (setting [8]) it was 96.4%. The differential viability (reversal) in assay [4] (H69AR cells + 2 uM doxorubicin) was 6.96% (inactive). The values for the inhibition in assay [5] and in assay [6] were -2.84% (inactive) and -0.91% (inactive), respectively.

`CC(CN(C)Cc1ccccc1)OC(=O)c1ccc2c(c1)OCCO2` (configuration not stated): the viability in assay [1] was 93% (inactive); in assay [2], 85.3% (inactive); in assay [3] it was 94.1% (inactive); in assay [4] (setting [7]) it was 88.8%; in assay [4] (setting [8]) it was 94.1%. Moreover, the differential viability (reversal) in assay [4] (H69AR cells + 2 uM doxorubicin) is 5.22% (inactive). The inhibition in assay [5] was -7.67% (inactive); in assay [6] it was 1.29% (inactive).

Regarding `CC(Sc1nnnn1C)C(=O)Nc1ccc(Oc2ccccc2)cc1` (configuration not stated), the viability in assay [1] was 92% (inactive); in assay [2], 87.8% (inactive); in assay [3] it was 97.8% (inactive); in assay [4] (setting [7]), 86.8%; in assay [4] (setting [8]), 97.8%. In addition, the differential viability (reversal) in assay [4] (H69AR cells + 2 uM doxorubicin) was 11% (inactive). For the same compound, the inhibition in assay [5] is -7.53% (inactive); in assay [6] it was 0.97% (inactive).

`O=S1(=O)C=C(Oc2ccc(F)cc2)c2ccccc21`: the viability in assay [1] was 100% (inactive); in assay [2], 101% (inactive); in assay [3], 92.5% (inactive); in assay [4] (setting [7]) it was 88.5%; in assay [4] (setting [8]), 92.5%. Also, the differential viability (reversal) in assay [4] (H69AR cells + 2 uM doxorubicin) is 4.02% (inactive). Moreover, the inhibition in assay [5] was -7.03% (inactive); in assay [6], 1.27% (inactive).

Regarding `COc1cccc(-c2nnc(SCC(N)=O)n2-c2ccc(Cl)cc2)c1`, the viability is 114% (inactive) in assay [1]; 103% (inactive) in assay [2]; 97.1% (inactive) in assay [3]; 92.6% in assay [4] (setting [7]); 97.1% in assay [4] (setting [8]). In assay [4] (H69AR cells + 2 uM doxorubicin), the differential viability (reversal) was 4.49% (inactive). The values for the inhibition in assay [5] and in assay [6] were 0% (inactive) and -4.19% (inactive), respectively.

As for `COc1ccc(C(NC(C)=O)c2ccc3cccnc3c2O)c(OC)c1` (configuration not stated), the viability was 65% (inactive) in assay [1]; 3.65% (active) in assay [2]; 23% (active) in assay [3]; 45.1% in assay [4] (setting [7]); 23% in assay [4] (setting [8]). In addition, the differential viability (reversal) in assay [4] (H69AR cells + 2 uM doxorubicin) is -22.1% (inactive). Besides, the inhibition in assay [5] is -6.4% (inactive); in assay [6], 1.09% (inactive).

As for `O=P(CCNCc1ccco1)(c1ccccc1)c1ccccc1`, the viability is 110% (inactive) in assay [1]; 97.8% (inactive) in assay [2]; 97.4% (inactive) in assay [3]; 94.8% in assay [4] (setting [7]); 97.4% in assay [4] (setting [8]). Further, in assay [4] (H69AR cells + 2 uM doxorubicin), the differential viability (reversal) is 2.59% (inactive). The inhibition in assay [5] is -5.6% (inactive); in assay [6], -4.18% (inactive).

With `O=C(NCC(=O)N(Cc1cccs1)C(C(=O)NC1CCCC1)c1ccncc1)c1ccco1` (configuration not stated), the viability is 102% (inactive) in assay [1]; 109% (inactive) in assay [2]; 85.7% (inactive) in assay [3]; 83.5% in assay [4] (setting [7]); 85.7% in assay [4] (setting [8]). Moreover, the differential viability (reversal) in assay [4] (H69AR cells + 2 uM doxorubicin) was 2.2% (inactive). Moreover, the inhibition in assay [5] was -0.54% (inactive); in assay [6], 16.4% (inactive).

With `CC(C)OC(=O)c1cccc(C(=O)O)n1`, the viability in assay [1] is 110% (inactive); in assay [2] it was 91% (inactive); in assay [3], 96% (inactive); in assay [4] (setting [7]), 94.1%; in assay [4] (setting [8]), 96%. Moreover, the differential viability (reversal) in assay [4] (H69AR cells + 2 uM doxorubicin) is 1.99% (inactive). Besides, the inhibition was -1.69% (inactive) in assay [5] and -5.57% (inactive) in assay [6].

`Cc1cccc(C)c1NC(=O)COC(=O)c1nonc1N`: the viability was 79% (inactive) in assay [1]; 108% (inactive) in assay [2]; 98.9% (inactive) in assay [3]; 94.3% in assay [4] (setting [7]); 98.9% in assay [4] (setting [8]). Also, the differential viability (reversal) in assay [4] (H69AR cells + 2 uM doxorubicin) is 4.63% (inactive). In addition, the inhibition is -4.13% (inactive) in assay [5] and -7.09% (inactive) in assay [6].

In the case of `O=S(=O)(c1cccc(S(=O)(=O)N2CCC(N3CCCCC3)CC2)c1)N1CCOCC1`, the viability was 103% (inactive) in assay [1]; 98.9% (inactive) in assay [2]; 93.6% (inactive) in assay [3]; 84.2% in assay [4] (setting [7]); 93.6% in assay [4] (setting [8]). Besides, the differential viability (reversal) in assay [4] (H69AR cells + 2 uM doxorubicin) was 9.45% (inactive). In addition, the inhibition in assay [5] is -0.78% (inactive); in assay [6], -2.95% (inactive).

In the case of `Cc1c(NC(=O)Cn2nc(C(=O)O)c3ccccc3c2=O)c(=O)n(-c2ccccc2)n1C`, the viability was 116% (inactive) in assay [1]; 102% (inactive) in assay [2]; 101% (inactive) in assay [3]; 100% in assay [4] (setting [7]); 101% in assay [4] (setting [8]). In addition, the differential viability (reversal) in assay [4] (H69AR cells + 2 uM doxorubicin) is 0.425% (inactive). For the same compound, the figures for the inhibition in assay [5] and in assay [6] were 2.88% (inactive) and -6.45% (inactive), respectively.

Regarding `O=C(NCCCN1CCCC1=O)c1cccnc1`, the viability in assay [1] was 135% (inactive); in assay [2], 113% (inactive); in assay [3] it was 89.2% (inactive); in assay [4] (setting [7]) it was 88.7%; in assay [4] (setting [8]) it was 89.2%. Besides, the differential viability (reversal) in assay [4] (H69AR cells + 2 uM doxorubicin) is 0.48% (inactive). Moreover, the figures for the inhibition in assay [5] and in assay [6] were -4.25% (inactive) and 3.09% (inactive), respectively.

In the case of `CCOc1ccc(-c2c(C#N)c(N)nc3c2c(=O)n(C)c(=O)n3C)cc1OC`, the viability in assay [1] is 114% (inactive); in assay [2] it was 86% (inactive); in assay [3] it was 94.7% (inactive); in assay [4] (setting [7]), 92.1%; in assay [4] (setting [8]), 94.7%. For the same compound, the differential viability (reversal) in assay [4] (H69AR cells + 2 uM doxorubicin) was 2.56% (inactive). The inhibition was -6.44% (inactive) in assay [5] and 6.77% (inactive) in assay [6].

For the compound `O=C(CSc1nnc(-c2ccccc2)o1)NC1CCCCC1`, the viability was 75% (inactive) in assay [1]; 105% (inactive) in assay [2]; 98.5% (inactive) in assay [3]; 83.9% in assay [4] (setting [7]); 98.5% in assay [4] (setting [8]). The differential viability (reversal) in assay [4] (H69AR cells + 2 uM doxorubicin) was 14.7% (inactive). Besides, the inhibition is -7.12% (inactive) in assay [5] and 3.55% (inactive) in assay [6].

Turning to `COc1ccc(NC(=O)Cn2nnc(-c3ccccc3F)n2)cc1Cl`, the viability in assay [1] is 116% (inactive); in assay [2] it was 104% (inactive); in assay [3], 95.5% (inactive); in assay [4] (setting [7]) it was 92.3%; in assay [4] (setting [8]), 95.5%. Also, the differential viability (reversal) in assay [4] (H69AR cells + 2 uM doxorubicin) was 3.27% (inactive). For the same compound, the inhibition in assay [5] is -8.22% (inactive); in assay [6], 0.18% (inactive).

`N#CC1=C(N)C(C#N)(C#N)[C@H](c2ccsc2)[C@H]2COCC=C12`: the viability in assay [1] is 126% (inactive); in assay [2], 96% (inactive); in assay [3], 97.4% (inactive); in assay [4] (setting [7]) it was 95.1%; in assay [4] (setting [8]), 97.4%. For the same compound, the differential viability (reversal) in assay [4] (H69AR cells + 2 uM doxorubicin) was 2.33% (inactive). In addition, the inhibition in assay [5] is -6.03% (inactive); in assay [6] it was 2.58% (inactive).

Turning to `Clc1ccccc1CN1CCc2sccc2C1`, the viability is 95% (inactive) in assay [1]; 78.2% (inactive) in assay [2]; 99% (inactive) in assay [3]; 79.1% in assay [4] (setting [7]); 99% in assay [4] (setting [8]). In addition, the differential viability (reversal) in assay [4] (H69AR cells + 2 uM doxorubicin) is 19.9% (inactive). Further, the inhibition in assay [5] was 1.95% (inactive); in assay [6], 8.17% (inactive).

(Values after PubChem BioAssay.)
